Reference: ChEMBL document CHEMBL1144771, “Synthesis of 1-substituted 3-pyridinylmethylidenylindolin-2-ones and 1-substituted 3-quinolinylmethylidenylindolin-2-ones as the enhancers of ATRA-induced differentiation in HL-60 cells” (Bioorg Med Chem, 2008)
Active and inactive are the calls of the source. The rule behind the calls is not given here.

Key:
[1] = tested on: HL-60; test: Cytotoxicity against human HL60 cells at 1.0 uM after 72 hrs by MTT assay relative to control; format: functional
How it was run: (§1)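 Log-phase HL-60 cells at 4×10^4 cells/mL in RPMI-1640 with 10% FBS, 37 °C, 5% CO2. Treated 72 h with compound, with or without 5 nM ATRA. Cells washed in cold PBS, given MTT (5 mg/mL solution) in HBSS for 2 h at 37 °C in the dark. Formazan dissolved in DMSO, absorbance read at 570 nm. Viability given as % of vehicle control; means ± SD, four independent experiments.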

[2] = tested on: HL-60; test: Cytotoxicity against human HL60 cells at 2.5 uM after 72 hrs by MTT assay relative to control; format: functional; how it was run: as §1
[3] = tested on: HL-60; test: Cytotoxicity against human HL60 cells after 72 hrs by MTT assay; format: functional, cell-based; how it was run: as §1
[4] = tested on: HL-60; test: Induction of cell differentiation in human HL60 cells at 2.5 uM after 72 hrs by NBT reduction assay; format: functional
[5] = tested on: HL-60; test: Cytotoxicity against human HL60 cells at 5.0 uM after 72 hrs by MTT assay relative to control; format: functional; how it was run: as §1
[6] = tested on: HL-60; test: Induction of cell differentiation in human HL60 cells at 1.0 uM after 72 hrs by NBT reduction assay; format: functional
[7] = tested on: HL-60; test: Induction of cell differentiation in human HL60 cells at 5.0 uM after 72 hrs by NBT reduction assay; format: functional
[8] = tested on: HL-60; test: Induction of cell differentiation in human HL60 cells at 2.5 uM after 72 hrs by NBT reduction assay relative to control; format: functional
[9] = tested on: HL-60; test: Cytotoxicity against human HL60 cells at 5.0 uM after 72 hrs by MTT assay; format: functional, cell-based; how it was run: as §1
[10] = tested on: HL-60; test: Cytotoxicity against human HL60 cells at 1.0 uM after 72 hrs by MTT assay; format: functional; how it was run: as §1
[11] = tested on: HL-60; test: Cytotoxicity against human HL60 cells at 2.5 uM after 72 hrs by MTT assay; format: functional; how it was run: as §1
[12] = tested on: HL-60; test: Induction of cell differentiation in human HL60 cells at 5.0 uM after 72 hrs by NBT reduction assay relative to control; format: functional
[13] = tested on: HL-60; test: Cytotoxicity against human HL60 cells at 0.5 uM after 72 hrs by MTT assay relative to control; format: functional; how it was run: as §1
[14] = tested on: HL-60; test: Induction of cell differentiation in human HL60 cells at 0.5 uM after 72 hrs by NBT reduction assay; format: functional
[15] = tested on: HL-60; test: Cytotoxicity against human HL60 cells at 2 uM after 72 hrs by MTT assay; format: functional, cell-based; how it was run: as §1
[16] = tested on: HL-60; test: Induction of cell differentiation in human HL60 cells at 2.0 uM after 72 hrs by NBT reduction assay; format: functional, cell-based
[17] = tested on: HL-60; test: Cytotoxicity against human HL60 cells at 10.0 uM after 72 hrs by MTT assay relative to control; format: functional; how it was run: as §1
[18] = tested on: HL-60; test: Induction of cell differentiation in human HL60 cells at 10.0 uM after 72 hrs by NBT reduction assay; format: functional
[19] = tested on: HL-60; test: Cytotoxicity against human HL60 cells at 0.5 uM after 72 hrs by MTT assay; format: functional; how it was run: as §1
[20] = tested on: HL-60; test: Cytotoxicity against human HL60 cells at 2 uM after 72 hrs by MTT assay relative to control; format: functional; how it was run: as §1
[21] = tested on: HL-60; test: Induction of cell differentiation in human HL60 cells at 2.0 uM after 72 hrs by NBT reduction assay relative to control; format: functional
[22] = tested on: HL-60; test: Cytotoxicity against human HL60 cells at 0.1 uM after 72 hrs by MTT assay relative to control; format: functional; how it was run: as §1
[23] = tested on: HL-60; test: Induction of cell differentiation in human HL60 cells at 0.1 uM after 72 hrs by NBT reduction assay; format: functional
[24] = Cytotoxicity against human leukocytes after 48 hrs by MTT assay; format: cell-based; conditions: Leukocyte
How it was run: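 Human normal leukocytes in RPMI-1640 with 10% FBS. Treated with vehicle, compound alone, or compound plus 5 nM ATRA; 48 h per the legend (72 h per methods). Viability by MTT with formazan absorbance at 570 nm; 50% growth-inhibition concentration reported. Means ± SD, four experiments.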

[25] = tested on: HL-60; test: Cell cycle arrest in human HL60 cells assessed as increase in G0/G1 phase accumulation at 2 uM after 72 hrs by flow cytometry; format: functional
How it was run: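 HL-60 cells at 4×10^4 cells/mL, 72 h with vehicle, ATRA (5 nM or 1 µM), 2 µM compound alone, or 2 µM compound plus 5 nM ATRA. Cells fixed in 70% ice-cold ethanol at -20 °C overnight. Stained 30 min at 37 °C in the dark with 1% Triton X-100, 0.1 mg/mL RNase and 4 µg/mL propidium iodide. G0/G1 fraction by flow cytometry; means ± SD, four experiments.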

[26] = tested on: HL-60; test: Effect on morphology in human HL60 cells assessed as population of horseshoe-shape nuclei at 2 uM after 72 hrs; format: functional, cell-based
How it was run: (§2)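 HL-60 cells (4×10^4) treated 72 h with vehicle, 2 µM compound alone, 2 µM compound plus 5 nM ATRA, 5 nM ATRA, or 1 µM ATRA. Unstained cells examined for spindle shape at 200× magnification. Liu's-stained cells examined by optical microscopy for horseshoe-shaped nuclei.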

[27] = tested on: HL-60; test: Effect on morphology in human HL60 cells assessed as spindle-shape at 2 uM after 72 hrs; format: functional, cell-based; how it was run: as §2
[28] = tested on: HL-60; test: Cytotoxicity against human HL60 cells at 1.0 uM after 72 hrs by MTT assay relative to ATRA; format: functional; conditions: in the assay text read “relative to control” for “relative to ATRA”; how it was run: as §1

Structure (SMILES) | Activity [1] | Activity [2] | IC50 ([3]; Homo sapiens, HL-60, 72 h) | Activity [4] | Activity [5] | Activity [6] | Activity [7] | Activity [14] | other results
CC(c1ccccc1)N1C(=O)/C(=C\c2ccccn2)c2ccccc21 (centres undefined) | 90% | 87.1% | 5.9 µM | 0.7% | 55.7% | 0.7% | 2% |  | 
O=C1/C(=C\c2cccnc2)c2ccccc2N1Cc1ccccc1 | 93.2% | 75.9% | 3.8 µM | 0.8% | 25.4% | 0.7% | 2.7% |  | 
CC(c1ccccc1)N1C(=O)/C(=C\c2ccnc3ccccc23)c2ccccc21 (centres undefined) | 72.6% | 31% |  |  |  | 1.2% | Toxic |  | Activity [8]: 20.8%; Activity [9]: Toxic
O=C1/C(=C\c2ccccn2)c2ccccc2N1Cc1ccccc1 |  |  | 3.6 µM | 0.7% | 24.7% | 0.7% | 3.4% |  | Activity [10]: 116.6%; Activity [11]: 98.5%
O=C1/C(=C\c2cnc3ccccc3c2)c2ccccc2N1Cc1ccccc1 |  | 70.6% | 3.2 µM | 0.8% | 10.9% | 0.7% |  |  | Activity [10]: 117.4%; Activity [12]: 23.6%
CC(c1ccccc1)N1C(=O)/C(=C\c2ccncc2)c2ccccc21 (centres undefined) | 49.2% |  |  |  |  | 0.8% |  | 1% | Activity [13]: 66.7%; Activity [15]: Toxic; Activity [16]: Toxic
O=C1/C(=C\c2ccnc3ccccc23)c2ccccc2N1Cc1ccccc1 | 85.2% |  | 10.6 µM |  | 73.8% | 0.8% | 2.1% |  | Activity [17]: 51.2%; Activity [18]: 4.7%
CC(c1ccccc1)N1C(=O)/C(=C\c2ccc3ccccc3n2)c2ccccc21 (centres undefined) |  | 81.3% | 3.4 µM | 1% | 18.5% | 0.8% |  |  | Activity [10]: 103.2%; Activity [12]: 15%
O=C1/C(=C\c2ccncc2)c2ccccc2N1Cc1cccc2ccccc12 |  |  |  | Toxic |  | 0.5% |  | 0.8% | Activity [10]: 90.8%; Activity [19]: 103.6%; Activity [11]: Toxic
CC(c1ccccc1)N1C(=O)/C(=C\c2cnc3ccccc3c2)c2ccccc21 (stereo in doubt; 25Z) | 82.3% |  | 1.5 µM |  |  | 3.8% |  | 1.3% | Activity [20]: 20.3%; Activity [19]: 116.1%; Activity [21]: 40.8%
O=C1/C(=C\c2ccncc2)c2ccccc2N1Cc1ccc2ccccc2c1 |  |  |  |  |  | Toxic |  | 0.7% | Activity [13]: 59.6%; Activity [10]: Toxic; Activity [22]: 78.2%; Activity [23]: 0.8%
CC(c1ccccc1)N1C(=O)/C(=C\c2cnc3ccccc3c2)c2ccccc21 (stereo in doubt; 25) [listing 1 of 2 here] | 70.9% |  |  |  |  | 0.3% |  | 0.8% | IC50 [24]: 14 µM; Activity [13]: 89.5%; Activity [25]: 49.8%; Activity [20]: 24.7%; IC50 ([3]; hl-60): 1.4 µM; Activity [21]: 33.9%
CC(c1ccccc1)N1C(=O)/C(=C\c2cnc3ccccc3c2)c2ccccc21 (stereo in doubt; 25) [listing 2 of 2 here] |  |  |  |  |  |  |  |  | Activity [26]: Active; Activity [27]: Active
CC(c1ccccc1)N1C(=O)/C(=C/c2cnc3ccccc3c2)c2ccccc21 (centres undefined) | 82.9% |  | 1.4 µM |  |  | 4.3% |  | 0.8% | Activity [20]: 25.5%; Activity [19]: 109.9%; Activity [21]: 37.7%
CC(c1ccccc1)N1C(=O)/C(=C\c2cccnc2)c2ccccc21 (centres undefined) | 88% | 87% | 3.3 µM | 2.5% | 19.6% | 0.8% |  |  | Activity [8]: 2.5%
O=C1/C(=C\c2ccncc2)c2ccccc2N1Cc1ccccc1 | 85.6% | 24.4% | 1.9 µM |  |  | 1.2% |  | 0.3% | Activity [8]: 7%; Activity [19]: 101%
O=C1/C(=C\c2cc[n+]([O-])cc2)c2ccccc2N1Cc1ccccc1 |  | 43.4% | 2.9 µM | 3.2% | 22% | 1.6% |  |  | Activity [12]: 11.5%; Activity [28]: 90%
O=C1/C(=C\c2ccc3ccccc3n2)c2ccccc2N1Cc1ccccc1 | 82.7% | 55.7% | 2.8 µM | 2% | 12.2% | 2% | 4.4% |  | 
